Like-named read-outs stand apart in the source and are kept apart here.
Experiments:
MDA-MB-231 cells [1] = experiment: Transwell invasion assay; assay type: cell-based; conditions: 60 nM, untreated 81.3 ± 5.7
MDA-MB-231 cells [2] = experiment: Transwell migration assay; assay type: cell-based; conditions: 60 nM, untreated 231.3 ± 12.2
[3] = H&E staining of vital organs, in vivo safety; conditions: mice; 20 mg/kg; heart, liver, spleen, lung, kidney
Summary of the method: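 Heart, liver, spleen, lung and kidney came from the H22 allograft mice at sacrifice: vehicle, CA-4 20 mg/kg and test compound 20 mg/kg groups. Organs were fixed in 4% paraformaldehyde overnight, paraffin-embedded, sectioned and stained with haematoxylin and eosin.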

Hela = experiment: CCK-8 antiproliferative assay, Hela; assay type: cell-based; conditions: read-out: IC50 (µM) Hela
Summary of the method: (§1)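 Cells were grown in RPMI-1640 with 10% FBS at 37 °C in 5% CO2. About 3.5 × 10^3 cells/well were seeded, grown 24 h, then given test compound at several concentrations for 72 h in triplicate wells. CCK-8 was added for 2–3 h and OD read at 450 nm to give inhibition rate or IC50. K562 screen: mean of ≥2 independent experiments. Five-line panel: mean ± SD of three.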

K562 cell line = experiment: CCK-8 antiproliferative assay, K562; assay type: cell-based; conditions: for IC50: read-out: IC50 (µM) K562
Summary of the method: as §1

[4] = tested on: Cyclin B1, Cdc-2 and Cdc-25c; experiment: Western blot of G2/M phase associated proteins; assay type: cell-based; conditions: K562; 48 h; western blotting; dose-dependent
Summary of the method: (§2)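 K562 cells were treated with or without test compound at several concentrations for 48 h. They were lysed in cold buffer with PMSF and centrifuged at 14,000 rpm for 15 min, and protein was quantified by BCA. Equal protein was run on SDS-PAGE, blotted to PVDF, blocked in 5% skim milk for 2 h, probed overnight at 4 °C, then secondary antibody for 1–2 h, and detected by ECL with densitometry. Targets: Cdc-2, Cyclin B1, Cdc25c; Bad, Bax, Bcl-2, Bcl-xl; GAPDH reference.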

Bcl-2 protein family = experiment: Western blot of apoptosis associated proteins; assay type: cell-based; conditions: K562, 48 h, western blotting
Summary of the method: as §2

K562 cells [5] = experiment: Confocal immunofluorescence assay of microtubule networks; assay type: cell-based; conditions: 48 h, 15, 30, 60 nM
HUVECs [6] = experiment: HUVEC tube formation assay on Matrigel; assay type: cell-based, human; conditions: 60 nM
K562 cells [7] = experiment: Annexin V-FITC/PI apoptosis flow cytometry; assay type: cell-based; conditions: 60 nM, 48 h, control 2.47%
normal cell line HFL-1 = experiment: CCK-8 assay, normal cell line HFL-1; assay type: cell-based; conditions: read-out: IC50 (µM) HFL-1
Summary of the method: as §1

K562 cells [8] = experiment: Hoechst 33342 staining; assay type: cell-based; conditions: 48 h
H22 allograft = H22 allograft mice model, in vivo antitumor effect; conditions: 20 mg/kg i.v. once a day, three weeks; for tumour growth inhibition (TGI) value: by tumour weight
Summary of the method: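 H22 cells in log phase (1 × 10^7 cells/mL, 0.1 ml) were injected s.c. into the right flank. Tumour size and body weight were recorded every two days. Mice were sacrificed at about 21 days. TGI (%) = (1 − Wt/Wc) × 100, using mean tumour weights.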

A549 = experiment: CCK-8 antiproliferative assay, A549; assay type: cell-based; conditions: read-out: IC50 (µM) A549
Summary of the method: as §1

HUVEC = experiment: Inhibition of HUVEC proliferation; assay type: cell-based, human; conditions: read-out: IC50 in inhibiting the proliferation of HUVEC
K562 cells [9] = experiment: PI cell cycle flow cytometry; assay type: cell-based; conditions: 48 h, untreated 12.99 ± 0.26%
H22 = experiment: CCK-8 antiproliferative assay, H22; assay type: cell-based, mouse; conditions: read-out: IC50 (µM) H22
Summary of the method: as §1

[10] = tested on: colchicine binding site on tubulin; experiment: [3H]-colchicine competition scintillation proximity assay; conditions: tubulin 1 µM, [3H]-colchicine 5 µM
Summary of the method: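 Competition scintillation proximity assay. Test compound was added to buffer (80 mM PIPES pH 6.8, 1 mM EGTA, 1 mM MgCl2, 10% glycerol, 1 mM GTP) containing tubulin 1 µM, then [3H]-colchicine 5 µM. After 2 h incubation, streptavidin-labelled SPA beads were added and radioactivity counted. Percent inhibition of colchicine binding was reported as mean ± SD of three independent experiments.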

H22 tumour = experiment: Immunohistochemistry of tumour tissue; assay type: in vivo, mice; conditions: H22 tumours; 20 mg/kg; IHC; vs control group
Summary of the method: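 Tumours came from the vehicle, CA-4 20 mg/kg and test compound 20 mg/kg allograft groups. They were fixed in 4% paraformaldehyde overnight, paraffin-embedded and sectioned. Sections were blocked with 1% BSA for 20 min, incubated with CD31 or Ki67 primary antibody overnight at 4 °C, then HRP goat anti-rabbit for 1 h, developed with DAB and counterstained with haematoxylin. CD31 staining gave microvessel density.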

HUVECs [11] = experiment: HUVEC wound healing assay; assay type: cell-based, human; conditions: 24 h, dose-dependent
Summary of the method: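 HUVECs were seeded at 5 × 10^5 cells/well overnight and incubated with or without test compound at several concentrations for 24 h. The monolayer was then scratched with a pipette tip and washed with PBS. The wound was imaged at 100× and imaged again after a further 24 h of culture.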

[12] = Homo sapiens, K562, 72 h, read-out: Inhibition rate (%)

2-methoxy-4-((4,5,6-trimethoxy-2,3-dihydro-1H-inden-2-yl)methyl)phenol [Compound 12d]
number of invaded cells (MDA-MB-231 cells [1]): 51.3 ± 2.5 | number of migrated cells (MDA-MB-231 cells [2]): 124.0 ± 9.2 | pathological damage of vital organs (H&E) [3]: without obvious pathological damage | IC50 (Hela; Hela, CCK-8, 72 h, mean ± SD): 0.078 ± 0.005 µM | Inhibition rate (%) (K562 cell line; K562, 0.1 µM, CCK-8, 72 h): 78.82% | Inhibition rate (%) (K562 cell line; K562, 1 µM, CCK-8, 72 h): 80.57% | IC50 (K562 cell line; K562, CCK-8, 72 h, mean ± SD): 0.028 ± 0.007 µM | expression levels of Cyclin B1, Cdc-2 and Cdc-25c [4]: down-regulate | expression of antiapoptotic proteins Bcl-2 and Bcl-xl (Bcl-2 protein family): downregulated | expression level of proapoptotic proteins Bax and Bad (Bcl-2 protein family; dose-dependent): upregulated | effect on microtubule networks (K562 cells [5]): caused disorder and destruction of microtubule networks | tube formation (capillary-like tubular networks) of HUVECs (HUVECs [6]): almost all of the tube-like structure was broken | percent of total apoptosis cells (K562 cells [7]): 57.90% | IC50 (normal cell line HFL-1; normal cell line HFL-1, CCK-8, 72 h, mean ± SD): 0.271 ± 0.031 µM | apoptosis morphology and nucleus changes (K562 cells [8]): induced K562 cells nuclear fragmentation and cell morphology changes | body weight (H22 allograft): no obvious body weight loss | tumour growth inhibition (TGI) value (H22 allograft): 74.94% | IC50 (A549; A549, CCK-8, 72 h, mean ± SD): 0.087 ± 0.009 µM | IC50 (HUVEC): 2260 ± 380 nM | population at the G2/M phase (K562 cells [9]; 15 nM): 16.07 ± 0.83% | population at the G2/M phase (K562 cells [9]; 30 nM): 21.23 ± 1.14% | population at the G2/M phase (K562 cells [9]; 60 nM): 24.66 ± 0.63% | IC50 (H22; H22, CCK-8, 72 h, mean ± SD): 0.068 ± 0.008 µM | Inhibition (%) of colchicine binding ([10]; compound 1 µM): 59.81 ± 3.84% | Inhibition (%) of colchicine binding ([10]; compound 5 µM): 71.43 ± 1.03% | Ki67-positive cells (H22 tumour): decreased number of Ki-67 positive cells | microvessel density (MVD), CD31 (H22 tumour): lower MVD level | wound healing effect of HUVECs (HUVECs [11]): the wound healing effect was disrupted

COc1ccc(/C=C\c2cc(OC)c(OC)c(OC)c2)cc1O [CA-4, Combretastatin A-4, reference compound]
IC50 (Hela; Homo sapiens, HeLa, 72 h): 0.026 ± 0.006 µM | IC50 (K562 cell line; Homo sapiens, K562, 72 h): 0.004 ± 0.001 µM | inhibition at 0.1 µM (K562 cell line; [12]): 88.3% | inhibition at 1 µM (K562 cell line; [12]): 92% | IC50 (normal cell line HFL-1; Homo sapiens, HFL1, 72 h): 0.139 ± 0.017 µM | tumour growth inhibition (TGI) value (H22 allograft): 59.19% | IC50 (A549; Homo sapiens, A549, 72 h): 0.032 ± 0.005 µM | IC50 (H22; Mus musculus, H22, 72 h): 0.01 ± 0.002 µM | Inhibition (%) of colchicine binding ([10]; compound 1 µM): 78.55 ± 1.85% | Inhibition (%) of colchicine binding ([10]; compound 5 µM): 87.35 ± 1.37%

Source: publication PMC10438863 (Journal of Enzyme Inhibition and Medicinal Chemistry, 2023)
